The source of these data is ChEMBL document CHEMBL1126038, “3-(2-Carboxyindol-3-yl)propionic acid-based antagonists of the N-methyl-D-aspartic acid receptor associated glycine binding site” (J Med Chem, 1992).

The target in one assay is Glutamate NMDA receptor. The assay is described as follows: Ability to compete with [3H]glycine for strychnine-insensitive binding sites on rat cortical and hippocampal membrane. Format: tissue-based, Hippocampus. The procedure, abridged: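 Rat cortical plus hippocampal membranes, competing against [³H]glycine at strychnine-insensitive sites. Values are the mean of ≥2 experiments, with SE within 10-30% of the mean.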

Assay [1] deals with Glutamate NMDA receptor (Rattus norvegicus) (UniProt P35439+Q00959+Q00960+Q00961+Q62645+Q8VHN2+Q9R1M7). Kind of assay: Ratio of the inhibitory activity against […] for rat cortical and hippocampal membrane glutamate binding site to [3H]glycine for rat cortical and hippocampal membrane binding site. Particulars: Hippocampus. Format: tissue-based.
Assay [2] can be described thus: Ability to compete with […] for rat cortical and hippocampal membrane glutamate binding site. Format: tissue-based, Hippocampus. Summed up: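 Competition binding against [³H]CPP at the glutamate site, using rat cortical and hippocampal membranes. Values are means of two or more experiments, with standard errors ±10-30% of the mean.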
The target of assay [3] is Glutamate receptor ionotropic, AMPA (Rattus norvegicus, UniProt P19490+P19491+P19492+P19493). The assay is described as follows: The compound was evaluated […] for the competitive binding against […] for rat cortical and hippocampal membrane glutamate binding site.
Assay [4] concerns Mus musculus. Kind of assay: The compound was evaluated in vivo for the anticonvulsant activity in audiogenic seizure model (intraperitoneal), for 2 hr drug pretreatment time. Conditions: ip. The format is functional. The procedure, abridged:
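Male DBA/2J audiogenic-susceptible mice (groups of 6-8) got test compound in methylcellulose, with saline controls by the same route. A 110 dB (12 KHz) sound was given for 30 s. Absence of tonic hindlimb extension counted as protection. ED50 was reported.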

In assay [5] the test system is Mus musculus. Kind of assay: The compound was evaluated in vivo for the anticonvulsant activity in quinolinic acid seizure model (intraperitoneal), for 2 hr drug pretreatment time. Conditions: ip. The format is functional. Summed up:
(§1)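 Mice got test compound in distilled water with a few drops of Tween (1 mL/kg) at set times before icv quinolinic acid (7.7 μg in 5 μL saline). Clonic-tonic seizures were watched for 15 min, and non-convulsing mice counted as protected.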

Assay [6] concerns Mus musculus. Kind of assay: The compound was evaluated in vivo for the anticonvulsant activity in quinolinic acid seizure model (intravenous), for 5 min drug pretreatment time. The format is functional. Summed up:
as §1

Assay [7] has as its system Mus musculus. Kind of assay: The compound was evaluated in vivo for the anticonvulsant activity in quinolinic acid + probenecid seizure model (intravenous), for 5 min drug pretreatment time. The format is functional. The procedure, abridged:
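Quinolinic acid seizure in mice: probenecid 200 mg/kg ip given 30 min before the test compound. Test compound in distilled water with Tween (1 mL/kg), then icv quinolinic acid (7.7 μg in 5 μL saline). Mice were watched 15 min for clonic-tonic seizures.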

The target in assay [8] is Glutamate receptor ionotropic, kainate. The assay is described as follows: The compound was evaluated […] for the competitive binding against [3H]kainate for rat cortical and hippocampal membrane glutamate binding site.
Assay [9] deals with Mus musculus. The assay is described as follows: The compound was evaluated in vivo for the anticonvulsant activity in quinolinic acid seizure model (intracerebroventricular), for 5 min drug pretreatment time. The format is functional. Conditions: central. Summed up: as §1
In assay [10] the target is Glutamate receptor ionotropic, NMDA 1 (Rattus norvegicus, UniProt P35439). The assay is described as follows: The compound was evaluated for the ability to compete with [3H]glycine for strychnine-insensitive binding sites on rat cortical and hippocampal membrane. The format is tissue-based, Hippocampus. The procedure, abridged: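 Rat cortical plus hippocampal membranes, competing against [³H]glycine at strychnine-insensitive sites. […] Values are the mean of ≥2 experiments, with SE within 10-30% of the mean.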

The nature of assay [11]: The compound was evaluated for the ability to compete with […] for rat cortical and hippocampal membrane glutamate binding site. Format: tissue-based, Hippocampus. The procedure, abridged:
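Competition binding against [³H]CPP at the glutamate site, using rat cortical and hippocampal membranes. […] Values are means of two or more experiments, with standard errors ±10-30% of the mean.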

The IC50 is the concentration at which inhibition is half-maximal. A low value points to greater potency. With `O=C(O)COc1cc(C(=O)O)nc2ccccc12`, the half-inhibitory concentration (IC50) on Glutamate NMDA receptor turned out to be 25 µM; in [2] it was 710 µM. Besides, the Ratio in assay [1] turned out to be 28.
Turning to `O=C(O)c1cc2c(Cl)cc(Cl)cc2[nH]1`, the Ratio in assay [1] is greater than 150. In addition, the half-maximal inhibitory concentration (IC50) in [2] is greater than 1000 µM.
For `O=C(O)CCc1c(C(=O)O)[nH]c2cc(Cl)cc(Cl)c12`, the IC50 on Glutamate NMDA receptor was determined as 0.17 µM; in [3], 273 µM; in assay [8], 418 µM; in assay [2] it was 358 µM. Further, the ED50 in the assay with Mus musculus [4] is 100 mg/kg; with Mus musculus [5], 256 mg/kg; in the assay on Mus musculus [6] it was greater than 50 mg/kg; with Mus musculus [7] it was 50 mg/kg; in the assay on Mus musculus [9], 1.5 µg. Moreover, the Ratio in [1] came out at 2100 CPP/GLY.
On to `O=C(O)CSc1c(C(=O)O)[nH]c2ccccc12`, for which the half-maximal inhibitory concentration (IC50) on Glutamate NMDA receptor was found to be 12 µM; in assay [2], 16 µM. In addition, the Ratio in [1] worked out at 1.6.
On to `CS(=O)(=O)Nc1ccc2c(CCC(=O)O)c(C(=O)O)[nH]c2c1`, for which the IC50 at Glutamate NMDA receptor is greater than 100 µM.
On the same count and under the same terms, with `O=C(O)CCc1c(C(=O)O)[nH]c2cc([N+](=O)[O-])ccc12` the figure was 2.5 µM.
With `O=C(O)CCc1cc(C(=O)O)nc2ccccc12`, the IC50 (at Glutamate NMDA receptor; in [2]) was greater than 100 µM each time.
On to `Cn1c(C(=O)O)c(CCC(=O)O)c2c(Cl)cc(Cl)cc21`, for which the figures for the IC50 (at Glutamate NMDA receptor; in [2]) were 45 µM and greater than 100 µM, respectively. The Ratio in [1] is greater than 2.
Consider `O=C(O)CCc1c(C(=O)O)[nH]c2cc(Cl)ccc12`, for which the IC50 at Glutamate NMDA receptor was found to be 2 µM; in [2] it was 283 µM. Moreover, the Ratio in assay [1] turned out to be 140.
In the same order, the values of `O=C(O)CCc1c(C(=O)O)[nH]c2ccc(Cl)cc12` are 23 µM, 25 µM and 2.
In the same order, the values of `O=C(O)CCc1c(C(=O)O)[nH]c2ccccc12` are 27 µM, 34 µM and 1.
In the same order, the values of `O=C(O)CCc1c(C(=O)O)[nH]c2cccc(F)c12` are 17 µM, 51 µM and 3.
Regarding `O=C(O)c1cc(O)c2c(Cl)cc(Cl)cc2n1`, the values for the concentration for half-maximal inhibition (IC50) (at Glutamate NMDA receptor; in [2]) were 0.143 µM and 12 µM, respectively. The Ratio in assay [1] was 80.
In the case of `O=C(O)CCc1c(C(=O)O)[nH]c2cc(C(F)(F)F)ccc12`, the IC50 at Glutamate NMDA receptor was 8 µM.
`O=C(O)CCc1c(C(=O)O)[nH]c2cc(F)ccc12`: at Glutamate NMDA receptor, the half-inhibitory concentration (IC50) is 5 µM.
Turning to `O=C(O)c1cc(=O)c2ccccc2[nH]1` [TRANSTORINE], the IC50 in [2] was 71 µM.
`O=C(O)CCc1c(C(=O)O)[nH]c2c1ccc1ccccc12` came in with an IC50 at Glutamate NMDA receptor greater than 100 µM.
Turning to `O=C(O)c1cc2ccccc2[nH]1` [INDOLE-2-CARBOXYLIC ACID], in assay [1], the Ratio is 40. In assay [2], this compound yielded a half-maximal inhibitory concentration (IC50) of 4200 µM.
Turning to `COc1ccc2c(CCC(=O)O)c(C(=O)O)[nH]c2c1`, the results for the IC50 (at Glutamate NMDA receptor; in assay [2]) were 13 µM and 141 µM, respectively. The Ratio in assay [1] was found to be 11.
Compound `O=C(O)CCc1c(C(=O)O)[nH]c2cc(Oc3ccccc3)ccc12` registered an IC50 at Glutamate NMDA receptor greater than 1000 µM.
The same measure, in the same setting: with `O=C(O)CCc1c(C(=O)O)[nH]c2ccc3ccccc3c12` the figure was greater than 100 µM; with `O=C(O)CCc1c(C(=O)O)[nH]c2cc(F)cc(F)c12`, 4 µM.
Still for that read-out and setting: with `COc1cc(OC)c2c(CCC(=O)O)c(C(=O)O)[nH]c2c1` the figure was greater than 100 µM.
The same measure, in the same setting: the result for `O=C(O)CCc1c(C(=O)O)[nH]c2cccc([N+](=O)[O-])c12` reads 75 µM.
With `O=C(O)CCc1c(C(=O)O)[nH]c2cccc(Cl)c12`, the Ratio in assay [1] is 10. For the same compound, the concentration for half-maximal inhibition (IC50) in assay [2] came to 60 µM.
As for `O=C(O)CSc1c(C(=O)O)[nH]c2cc(Cl)cc(Cl)c12`, the concentration for half-maximal inhibition (IC50) on Glutamate NMDA receptor was 0.1 µM; in assay [3] it was greater than 100 µM; in assay [8], greater than 100 µM.
Consider `O=C(O)CCc1c(C(=O)O)[nH]c2cccc(C(F)(F)F)c12`, for which, at Glutamate NMDA receptor, the IC50 was 13 µM.
Consider `O=C(O)CCc1c(C(=O)O)[nH]c2c(Cl)cccc12`, for which the IC50 was greater than 100 µM on Glutamate NMDA receptor and greater than 1000 µM in [2]. In assay [1], the Ratio was greater than 1.
As for `COc1cc(C(=O)O)nc2ccccc12`, the IC50 in assay [10] and in assay [11] was greater than 100 µM throughout.
